# Only some compounds are listed: those with a hit (about 1.5% of all), similar ones and a draw of the others.
# TPT1 inh – Candida albicans TPT1 enzyme inhibitors, primary screen, biochemical, fluorescence polarization; tRNA 2'-phosphotransferase TPT1 (Candida albicans SC5314); inhibition, % at 5 µM; hit rate 0.81% among 300,000; recombinant caTPT1, FP RNA substrate dephosphorylation;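 active means inhibition above the mean of all tested compounds plus 3 SD, set per screening campaign, cut at about 24% in these data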;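 further: plate controls were DMSO alone for no effect and ferristatin control at 100 nM for full effect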
# Rpn11 block – Rpn11 (PSMD14) deubiquitinase inhibitors, primary screen, biochemical, fluorescence polarization, uHTS. AID 588493, 2011. 26S proteasome non-ATPase regulatory subunit 14 (Homo sapiens), O00487. hit rate 0.59% among 360,000. inhibition, % at 20 µM. human 26S proteasome, Ub4-pepOG fluorescence polarization; 20S core pre-blocked with epoxomicin;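 active means inhibition at 20 µM, scaled to each plate's controls, above about 33%, limit read from the data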
# HNF4A DNA FP – change in binding of human HNF4A to DNA, primary screen, biochemical, fluorescence polarization, FITC-DNA | Hepatocyte nuclear factor 4-alpha (Homo sapiens), P41235 | 1 h | activity change, % at 10 µM | hit rate 0.3% among 360,000; in the data active means activity change above about 30%, passing the limit was not always enough
# Target sequence (P41235 whole entry, looked up): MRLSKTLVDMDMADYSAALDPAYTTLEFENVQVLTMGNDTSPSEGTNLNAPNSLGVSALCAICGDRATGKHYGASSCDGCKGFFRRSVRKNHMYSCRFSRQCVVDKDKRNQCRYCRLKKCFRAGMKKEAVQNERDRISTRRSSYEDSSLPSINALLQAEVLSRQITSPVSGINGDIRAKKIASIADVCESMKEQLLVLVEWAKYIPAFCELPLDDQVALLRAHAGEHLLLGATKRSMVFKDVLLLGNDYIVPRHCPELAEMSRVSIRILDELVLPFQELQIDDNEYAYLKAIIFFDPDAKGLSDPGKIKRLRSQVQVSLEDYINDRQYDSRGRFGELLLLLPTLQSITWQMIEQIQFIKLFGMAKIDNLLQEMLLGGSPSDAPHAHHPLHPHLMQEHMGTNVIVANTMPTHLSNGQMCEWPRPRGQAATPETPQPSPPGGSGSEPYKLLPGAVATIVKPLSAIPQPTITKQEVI
# CSN deneddyl inh – inhibitors of CSN-mediated cullin deneddylation, primary screen, biochemical, fluorescence polarization, uHTS. COP9 signalosome complex subunit 5 (Homo sapiens), Q92905. Purified CSN, SCF-Nedd8-OG deneddylation. inhibition, % at 12.5 µM. hit rate 0.38% among 360,000;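 active means pattern-corrected inhibition above about 35%, with an unprinted fluorescence ratio check between 0.5 and 1.5, limit read from the data, passing the limit was not always enough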;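 further: 0% = enzyme with substrate and 100% = substrate without enzyme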
#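 Schedule: reaction 90 min, room temperature / Assay system: HEK293T-derived human Csn5 enzyme / Input: Csn5 at 0.24 nM final / Measure: inhibition of Csn5 cleavage, % / Control set: substrate-only high control, full reaction low control / Technique: fluorescence polarization of the substrate / Buffer or medium: Tris/NaCl/DTT buffer, pH 7.5 / Reagent: SCFSkp2-Nedd8OG substrate at 10 nM final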
# Starred values were filed as active, the others as inactive; / = not tested or not shown.
SMILES,TPT1 inh,Rpn11 block,HNF4A DNA FP,CSN deneddyl inh
CC1CCN(c2ccc3c(c2)S(=O)(=O)c2cccc(C(=O)NCc4ccc(F)cc4)c2C3=O)CC1,/,14,-101,-71
Cc1cc(C)n(-c2nc3nonc3nc2Nc2cccc(C)c2C)n1,3,-6,-14,57*
Nn1c(SCC(=O)Nc2c(F)cc(F)cc2Br)nnc1C1CCCCC1,-1,-3,32,108*
COc1ccc(C(C)NC(=O)Nc2ccc(C(C)=O)cc2)cc1OC (centres undefined),1,-8,-3,-2
COc1ccc(C=C(C#N)C(=O)c2ccccc2)cc1,/,/,3,2
CC(O)(c1ccc(F)c(F)c1)c1nc(-c2ccoc2)cs1 (centres undefined),/,7,10,6
Cc1ccc(Cl)c(OCC(=O)Nc2cc(S(=O)(=O)N3CCOCC3)ccc2N2CCCC2)c1,4,2,0,1
COc1ccccc1/C=C/C=N/NC(=O)c1cc(-c2ccco2)[nH]n1,5,28,-18,45*
COc1ccccc1-[n+]1c(C)cc(/C=C2\Sc3ccccc3N2C)cc1C,123*,/,55*,22
Fc1ccc(-c2nnc(Cc3ccc(Cl)cc3)o2)cc1,2,-4,61*,-1
CCC(=O)Nc1nc(C)c(Oc2ccccc2)c(=O)[nH]1,1,1,4,105*
COc1ccc(CCNc2ccc(C(CC(N)=O)NC(=O)c3ccc(Br)cc3)cc2[N+](=O)[O-])cc1 (centres undefined),14,31,23,5
O=[N+]([O-])c1ccc(NN=Cc2ccccc2)nc1,/,12,8,5
O=C(CC1C(=O)NCCN1C(=O)Nc1ccccc1)Nc1cccc(Cl)c1 (centres undefined),0,0,2,2
CN(C)c1ccc([C@@H]2[C@@H]([N+](=O)[O-])[C@H]3C=Cc4ccccc4N3[C@H]2C(=O)c2ccc(Cl)cc2)cc1,82*,69*,30,24
O=C(Nc1ccc(-c2nc3ccccc3[nH]2)cc1)c1ccco1,2,5,1,-3
COc1ccc(NC(=O)c2cccc(-n3c(C)ccc3C)c2)c(OC)c1,16,15,9,2
CCOC(=O)C1=C(COC(=O)c2cc(S(=O)(=O)N3CCOCC3)ccc2F)NC(=O)NC1C (centres undefined),/,-1,-1,1
Cc1cccc(C(=O)N[C@H](C(=O)OCC(=O)NC(=O)c2cccn2C)C(C)C)c1,-1,9,-1,3
O=c1c2c(-c3ccco3)csc2nc(SCc2cn3cccnc3n2)n1-c1ccccc1,3,5,-7,46*
CC1(C)CC(=O)C(C=NCC2CCNCC2)=C(O)C1,1,-3,-1,0
Cc1ccc(NC(=O)c2c(Cl)nc3ccccn23)cc1,0,-8,4,2
Cc1ccc(S(=O)(=O)N2[C@@H](c3ccc(Cl)cc3)C(C(=O)OC(C)(C)C)=CC[C@H]2c2ccc(Cl)c(Cl)c2)cc1,/,6,-4,144*
CN(C)c1ccc(C=C2SC(=S)NC2=O)cc1,/,/,197,105*
CC(=O)Nc1ccc(C(=O)CN2CCN(c3ccccc3)CC2)cc1,4,8,19,100*
SMILES,TPT1 inh,Rpn11 block,HNF4A DNA FP,CSN deneddyl inh
COc1ccc(NC(=O)C2CCN(S(=O)(=O)c3ccc(Cl)c(C(F)(F)F)c3)CC2)cn1,/,1,5,-3
CCOc1ccc(C(=O)CCC(=O)N2CCN(S(=O)(=O)c3cccc(F)c3)CC2)cc1,/,-6,-2,-6
Cn1c(SCC(=O)Nc2ccc(Cl)cc2)nnc1C1CC1,-1,1,1,-6
CCN(CC(=O)Nc1c(F)cccc1F)C(=O)c1ccc2c(c1)C(=O)N(c1ccccc1C)C2=O,/,-1,2,-7
COc1ccc(Cl)cc1NC(=O)COC(=O)C1COc2ccccc2O1 (centres undefined),/,-4,3,-4
CC1CCCCN1CCCNc1ccc(C(CC(N)=O)NC(=O)Cc2cccc3ccccc23)cc1[N+](=O)[O-] (centres undefined),-6,-1,-2,2
COC(=O)c1sccc1NC(=O)Nc1ccc(C(C)=O)cc1,/,-2,0,0
Cc1cc(=O)oc2cc(OCC(=O)N/N=C/c3ccccc3O)ccc12,-2,22,2,106*
CCc1cc(=O)oc2cc3occ(-c4ccc(OC)c(F)c4)c3cc12,-1,36,30,37*
COc1ccc(NC(=S)N(CCN(C)C)C(C)c2ccncc2)cc1Cl (centres undefined),0,-6,44*,3
CCOC(=O)c1sc2nc(N3CCOCC3)c3c(c2c1N)CCCC3,4,-2,-2,-4
CCOc1cc(N2CCOCC2)c(OCC)cc1NC(=O)c1ccc(OC)c(S(=O)(=O)N2CCOCC2)c1,/,-2,-1,-3
Cc1cc(OC(C)C(=O)NCC(O)c2ccccc2)c2c(C)cc(=O)oc2c1 (centres undefined),0,0,0,1
Cc1ccc(S(=O)(=O)N2C[C@H]3[C@H]4C(=O)N(C5CCCCC5)C(=O)[C@H]4CC(=O)[C@H]3[C@@H]2c2ccccc2Cl)cc1,/,13,0,36*
CC(=O)NC1(C(F)(F)F)NC(=O)N(CCc2ccccc2)C1=O (centres undefined),-4,-8,0,1
COCCN(C(=O)c1cc(-c2ccco2)nc2ccccc12)c1c(N)n(Cc2ccccc2)c(=O)[nH]c1=O,/,-17,-20,37*
Cc1cc(O)c2c(c1O)C(=O)[C@]13C(=C2O)C(=O)[C@@H]2[C@@H](O)[C@H]1[C@@H]1[C@H](O)[C@H]3C(=O)C3=C(O)c4c(O)cc(C)c(O)c4C(=O)[C@]312,/,49*,-39,61
COc1ccccc1Cc1c(-c2ccco2)nc2ccc(Cl)cn12,/,20,-3,36*
C=CCNc1ncnc2c1ncn2[C@H]1CN(Cc2ccccc2)C[C@@H](COC(C)=O)O1,/,-2,-1,0
O=C(NNc1cc(N2CCCC2)nc(N2CCCC2)n1)c1ccc([N+](=O)[O-])cc1,5,-2,3,41*
CCn1cc(C=C2C(=O)c3ccccc3C2=O)c2ccccc21,/,-12,36*,-26
CC(=NNC(=S)N1CCN(c2ccccn2)CC1)c1ccccn1,/,42*,23,6
Cc1ccc(/C=c2\sc3nc(-c4cccs4)nn3c2=O)o1,9,32,1,44*
NC(=S)N/N=C/c1coc2cc(Br)ccc2c1=O,-1,42*,-3,3
Cc1cc(NC(=O)c2cc(-c3ccccn3)nc3ccc(Br)cc23)no1,-1,2,4,44*

# Source: PubChem (several laboratories)
